Consider 5 molecules from ChEMBL document CHEMBL1122760, “Synthesis and biological properties of some cyclic phosphotriesters derived from 2'-deoxy-5-fluorouridine” (1984).

Molecules are shown by their SMILES. Converted amounts (≈) assume the structure as drawn.

Assay [1] relates to L1210. Nature of the assay: Dose inhibiting L1210/0 murine leukemia cell proliferation by 50% in presence of 5 ug/mL of dThd. The class given is functional. The following applies: Mus musculus, read-out: ID50 (the source's name).
The subject of assay [2] is L1210. Nature of the assay: Dose inhibiting L1210/0 murine leukemia cell proliferation by 50%. Type of assay: functional. The following applies: Mus musculus, read-out: ID50 (the source's name). The procedure, abridged: (§1)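 L1210 cells (5×10^4 per well) grown in Eagle's MEM with 10% inactivated fetal calf serum, 2 mM L-glutamine, 0.075% NaHCO3, then exposed to varying test compound concentrations for 48 h at 37 °C in humidified CO2 atmosphere; growth linear over this period. Cells counted by Coulter counter; ID50 = concentration reducing living cell number by 50%.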

Assay [3] is described as follows: Ki/Km values of L1210/0 dTMP synthase for the compound was determined.
In assay [4] the test system is L1210. Nature of the assay: Dose inhibiting L1210/0 murine leukemia cell proliferation by 50% in presence of 125 ug/mL of dUrd. Type of assay: functional. The note with it: Mus musculus, read-out: ID50 (the source's name).
For assay [5], the system named is L1210. The assay is described as follows: Dose inhibiting L1210/Br-dUrd murine leukemia cell proliferation by 50%. The note with it: Mus musculus, read-out: ID50 (the source's name). The class given is functional. The procedure, abridged:
as §1

Assay [6] is described as follows: Ratio of ID50 upon addition of dThd to the ID50 upon addition of dUrd against the L1210/0 cell proliferation. Type of assay: functional.
The nature of assay [7]: Ratio of ID50 for L1210/0 cell growth and ID50 for L1210/BdUrd cell growth. Type of assay: functional.
Assay [8] relates to L1210. Nature of the assay: Dose inhibiting L1210/0 murine leukemia cell proliferation by 50% in presence of 500 ug/mL of dCyd. The class given is functional. The note with it: Mus musculus, read-out: ID50 (the source's name).

Regarding `O=c1[nH]c(=O)n([C@H]2C[C@H](O)[C@@H](COP(=O)(O)O)O2)cc1F` [5-FLUORODEOXYURIDYLATE], the IC50 in the assay with L1210 [1] is > 100 µg/mL; with L1210 [2], 0.002 µg/mL (≈ 0.00613 µM); with L1210 [4], 0.044 µg/mL; in the assay on L1210 [5], 2.43 µg/mL (≈ 7.45 µM). Further, the Ratio is 0.0099 in assay [3], >2273 in assay [6] and 1215 in assay [7].

Turning to `O=c1[nH]c(=O)n([C@H]2C[C@H](O)[C@@H](COP3(=O)OCCCO3)O2)cc1F`, the IC50 in the assay with L1210 [8] is 1.38 µg/mL; with L1210 [1], > 100 µg/mL; with L1210 [2], 0.275 µg/mL (≈ 0.751 µM); in the assay on L1210 [4] it was 13.2 µg/mL; in the assay on L1210 [5], 197 µg/mL (≈ 538 µM). The values for the Ratio in assay [3], in assay [6] and in assay [7] were > 110, >7.58 and 716, respectively.

Consider `O=c1[nH]c(=O)n([C@H]2C[C@H](O)[C@@H](COP3(=O)OCC(F)(F)CO3)O2)cc1F`, for which the IC50 in the assay with L1210 [8] worked out at 0.036 µg/mL; with L1210 [1] it was 270 µg/mL; with L1210 [2] it was 0.003 µg/mL (≈ 0.00746 µM); in the assay with L1210 [4], 0.048 µg/mL; with L1210 [5] it was 2.42 µg/mL (≈ 6.02 µM). For the same molecule, the Ratio is > 110 in assay [3], 5637 in assay [6] and 807 in assay [7].

Regarding `O=c1[nH]c(=O)n([C@H]2C[C@H](O)[C@@H](COP3(=O)OCC(O)CO3)O2)cc1F` (stereo partly drawn), the IC50 was 2.04 µg/mL in the assay on L1210 [8]; > 1000 µg/mL in the assay with L1210 [1]; 0.32 µg/mL (≈ 0.837 µM) with L1210 [2]; 3.87 µg/mL with L1210 [4]; 165 µg/mL (≈ 432 µM) in the assay with L1210 [5]. In addition, the figures for the Ratio in assay [3], in assay [6] and in assay [7] were > 60, >258 and 516, respectively.

Regarding `O=c1[nH]c(=O)n([C@H]2C[C@H](O)[C@@H](CO)O2)cc1F` [FLOXURIDINE], the IC50 came to 34 µg/mL in the assay on L1210 [1], 0.001 µg/mL (≈ 0.00406 µM) with L1210 [2], 0.02 µg/mL with L1210 [4] and 1.75 µg/mL (≈ 7.11 µM) with L1210 [5]. Further, the Ratio in assay [3] is 66.5; in assay [6], 1700; in assay [7] it was 1750.
